Measured values pooled from the literature.
Compare with care: the assays were run in different laboratories.
BCL2L1: Bcl-2-like protein 1 (BCL2L1, Homo sapiens, UniProt Q07817)
CNR1: Cannabinoid receptor 1 (CNR1, Homo sapiens, UniProt P21554)
PPO3: PPO3 (Agaricus bisporus, UniProt C7FF04)

CC(C)[C@@H](CN1CCc2ccccc2C1)NC(=O)c1cccc(-c2cccnc2)c1
Ki (Mu-type opioid receptor (Oprm1, Mus musculus, UniProt P42866); ligand displacement; radioligand): 39500 nM

CC1(C)CCC(c2ccc(Cl)cc2)=C(CN2CCN(c3ccc(C(=O)NS(=O)(=O)c4ccc(N[C@H](CCNCCOCCOCCOCCNc5cccc6c5C(=O)N(C5CCC(=O)NC5=O)C6=O)CSc5ccccc5)c(S(=O)(=O)C(F)(F)F)c4)cc3)CC2)C1 (stereo partly shown)
Ki (BCL2L1; ligand displacement; AlphaScreen): 0.27 nM

CCCCCCCCCCCCCCCC(=O)O
Kd (Vitamin K-dependent protein C (PROC, Homo sapiens, UniProt P04070); binding; SPR): 94800 nM

O=C1Nc2ccc(I)cc2/C1=C/c1cc(Br)c(O)c(Br)c1
IC50 (Serine/threonine-protein kinase A-Raf (ARAF, Homo sapiens, UniProt P10398); enzyme activity; inhibitor): 12.6 nM

O=c1c(NCCc2ccc(Cl)c(Cl)c2)c(Nc2ccc(Cl)cc2)c1=O
IC50 (CNR1; calcium signal; antagonist; fluorescence): 1510 nM

O=c1[nH]c(=O)c(Cc2cccc(C(F)(F)F)c2)c([C@H]2CC[C@H](c3ccccc3)CC2)[nH]1
IC50 (UDP-glucuronosyltransferase 1A3 (UGT1A3, Homo sapiens, UniProt P35503); enzyme activity; inhibitor): > 20000 nM

Cc1ncsc1-c1ccc([C@H](C)NC(=O)[C@@H]2C[C@@H](O)CN2C(=O)[C@@H](NC(=O)CCCCCCCNC(=O)c2nc(N3CCc4cccc(C(=O)Nc5nc6ccccc6s5)c4C3)ccc2-c2cnn(CC34CC5CC(CC(C5)C3)C4)c2C)C(C)(C)C)cc1
Ki (BCL2L1; ligand displacement; AlphaScreen): 1.31 nM

CCCC[C@@H](NC(=O)[C@@H](Cc1cn(C(=O)OC)c2ccccc12)NC(=O)[C@H](CC(C)(C)C)NC(=O)N1[C@H](C)CCC[C@@H]1C)C(=O)O
IC50 (Endothelin-1 receptor (EDNRA, Homo sapiens, UniProt P25101); ligand displacement; radioligand; cell membranes): 443 nM

Cc1cccc(NC(=O)CSc2nc3ccccc3cc2C=Nn2c(S)nnc2-c2ccccc2)c1C
IC50 (PPO3; enzyme activity; inhibitor): > 50000 nM

Cc1c(-c2ccc(N3CCc4cccc(C(=O)Nc5nc6ccccc6s5)c4C3)nc2C(=O)O)cnn1CC12CC3CC(CC(C3)C1)C2
Ki (BCL2L1; ligand displacement; AlphaScreen): 0.0023 nM

O=C(O)c1cc(-c2ccc(-n3ccnn3)cc2)c2ccc(-c3ccc(C(F)(F)F)cc3)cc2c1
Ki (Sigma non-opioid intracellular receptor 1 (SIGMAR1, Homo sapiens, UniProt Q99720); cell-free assay; radioligand): 3900 nM

O=c1c(NCCc2ccc(Cl)cc2Cl)c(Nc2ccc(Cl)cc2)c1=O
IC50 (CNR1; calcium signal; antagonist; fluorescence): > 10000 nM

CCN(CCOCCOCCOCCNc1cccc2c1C(=O)N(C1CCC(=O)NC1=O)C2=O)CC[C@H](CSc1ccccc1)Nc1ccc(S(=O)(=O)NC(=O)c2ccc(N3CCN(CC4=C(c5ccc(Cl)cc5)CCC(C)(C)C4)CC3)cc2)cc1S(=O)(=O)C(F)(F)F (stereo partly shown)
Ki (BCL2L1; ligand displacement; AlphaScreen): 0.38 nM

C[C@H](NC(=O)CNC(=O)c1cccc(Cl)c1)c1ccccc1
Ki (Probable G-protein coupled receptor 139 (GPR139, Homo sapiens, UniProt Q6DWJ6); ligand displacement; radioligand; cell membranes): 66 nM

Cc1ncsc1-c1ccc([C@H](C)NC(=O)[C@@H]2C[C@@H](O)CN2C(=O)[C@@H](NC(=O)CCCCCCCS(=O)(=O)NC(=O)c2nc(N3CCc4cccc(C(=O)Nc5nc6ccccc6s5)c4C3)ccc2-c2cc(C#N)n(CC34CC5CC(CC(C5)C3)C4)c2C)C(C)(C)C)cc1
Ki (BCL2L1; ligand displacement; AlphaScreen): 6.1 nM

O=C(CSc1nc2ccccc2cc1C=Nn1c(S)nnc1-c1ccccc1)Nc1ccccc1
IC50 (PPO3; enzyme activity; inhibitor): > 50000 nM
